Experiment [1] has as its system Mus musculus. In words: Anticonvulsant activity against subcutaneous pentylenetetrazole-induced seizures in mouse at >100 to 300 mg/kg, ip. The class given is functional, organism-based. Set-up: dose 300 mg/kg.
The test system of experiment [2] is Staphylococcus aureus. Briefly: Antibacterial activity against Staphylococcus aureus ATCC 25923 after 18 hrs by NCCLS M7-A4 method. It is filed as functional, organism-based. The gist of the method: (§1)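 Agar dilution on Mueller–Hinton agar, following NCCLS (now CLSI) guidance. Test compounds were dissolved in 80% DMSO in water and tested at 0.12 to 16. Plates were incubated at 35 °C for 18 h. The MIC was the lowest concentration giving complete growth inhibition.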

For experiment [3], the system named is Staphylococcus aureus. In words: Antibacterial activity against methicillin-resistant Staphylococcus aureus clinical isolate after 18 hrs by NCCLS M7-A4 method. The class given is functional. The gist of the method: (§2)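 Test compounds dissolved in 80% DMSO in water. Clinical isolates came from a MRSA reference laboratory culture collection. Final inoculum 10^7 CFU/ml, incubated 35 °C for 18 h. MIC taken as the lowest concentration completely inhibiting growth. Reference strains S. aureus ATCC 25923, S. epidermidis ATCC 12228 and E. faecalis ATCC 29212 served as test controls.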

The test system of experiment [4] is Haemophilus influenzae. In words: Antibacterial activity against Haemophilus influenzae clinical isolate after 18 hrs by NCCLS M7-A4 method. It is filed as functional. An outline of the steps:
(§3)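 Agar dilution on Mueller–Hinton agar with 5% sheep blood, per NCCLS/CLSI. Compounds were dissolved in 80% DMSO in water and tested over 0.12–16. Incubation was 35 °C for 18 h. MIC was read as the lowest concentration completely inhibiting growth. Line 4 used clinical isolates (n = 7 for H. influenzae).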

The test system of experiment [5] is Enterococcus. In words: Antibacterial activity against vancomycin-sensitive Enterococcus clinical isolate after 18 hrs by NCCLS M7-A4 method. It is filed as functional. The gist of the method: as §2
The subject of another experiment is Escherichia coli. In words: Antibacterial activity against Escherichia coli ATCC 25922 after 18 hrs by NCCLS M7-A4 method. The class given is functional, organism-based. An outline of the steps: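 Reference E. coli strain tested by NCCLS/CLSI agar dilution. Compounds were in 80% DMSO in water over a 0.12–16 dilution range, incubated at 35 °C for 18 h.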
The test system of experiment [6] is Staphylococcus aureus. In words: Antibacterial activity against methicillin-susceptible Staphylococcus aureus clinical isolate after 18 hrs by NCCLS M7-A4 method. The class given is functional. An outline of the steps:
as §2

Experiment [7] deals with Haemophilus influenzae. Briefly: Antibacterial activity against Haemophilus influenzae ATCC 49247 after 18 hrs by NCCLS M7-A4 method. The class given is functional, organism-based. An outline of the steps: as §3
The subject of a further experiment is Streptococcus pneumoniae. In words: Antibacterial activity against Streptococcus pneumoniae clinical isolate after 18 hrs by NCCLS M7-A4 method. It is filed as functional. The gist of the method: as §3
Experiment [8] relates to Staphylococcus. Briefly: Antibacterial activity against methicillin-resistant coagulase-negative Staphylococcus clinical isolate after 18 hrs by NCCLS M7-A4 method. The class given is functional. An outline of the steps:
as §2

Experiment [9] relates to Staphylococcus. In words: Antibacterial activity against methicillin-sensitive coagulase-negative Staphylococcus clinical isolate after 18 hrs by NCCLS M7-A4 method. The class given is functional. An outline of the steps:
as §2

The next experiment has as its system Enterococcus faecalis. In words: Antibacterial activity against Enterococcus faecalis ATCC 29212 after 18 hrs by NCCLS M7-A4 method. The class given is functional, organism-based. The gist of the method:
as §1

Experiment [10] concerns Staphylococcus epidermidis. Briefly: Antibacterial activity against Staphylococcus epidermidis ATCC 12228 after 18 hrs by NCCLS M7-A4 method. It is filed as functional, organism-based. The gist of the method: as §1
Experiment [11] deals with Enterococcus. In words: Antibacterial activity against vancomycin-resistant Enterococcus clinical isolate after 18 hrs by NCCLS M7-A4 method. It is filed as functional. The gist of the method: as §2
Experiment [12] has as its system Mus musculus. Briefly: Anticonvulsant activity against maximal electroshock-induced seizures in mouse at >100 to 300 mg/kg, ip. The class given is functional, organism-based. More on the design: dose 300 mg/kg. On the technique in general: Protection in the maximal electroshock model is a classic sign of anticonvulsant action.

Molecules are shown by their SMILES. Converted amounts (≈) assume the structure as drawn. The source made the active and inactive calls. The rule behind the calls is not given here. Where only a bound is given, the exact number is not on record here.

Consider `CCOC(=O)C1C(=O)C=C(N2CCOCC2)CC1C` (centres undefined), for which the outcome in the experiment with Mus musculus [1] was Active.
On to `O=C1O[C@@H](Cn2ccnn2)CN1c1ccc(N2CCOCC2)c(F)c1`, for which the outcome (in the experiment with Staphylococcus aureus [2]; in the experiment on Escherichia coli; in the experiment on Haemophilus influenzae [7]; in the experiment on Enterococcus faecalis; in [10]) was inactive. For the same compound, the MIC with Staphylococcus aureus [3] was determined as 0.5 µg/mL (≈ 1.44 µM); in the experiment with Haemophilus influenzae [4], 32 µg/mL (≈ 92.1 µM); against Enterococcus [5], 0.5 µg/mL (≈ 1.44 µM); against Staphylococcus aureus [6], 0.5 µg/mL (≈ 1.44 µM); with Streptococcus pneumoniae it was 0.5 µg/mL (≈ 1.44 µM); with Staphylococcus [8], 0.5 µg/mL (≈ 1.44 µM). Also, the MIC in the experiment with Staphylococcus [9] was determined as 1 µg/mL (≈ 2.88 µM); against Enterococcus [11] it was 0.5 µg/mL (≈ 1.44 µM).
Consider `CCOC(=O)C1C(=O)C=C(Nc2ccc(Cl)cc2)CC1c1ccccc1` (centres undefined), for which the result in the experiment with Mus musculus [12] was Active.
In the case of `CC(=O)NC[C@H]1CN(c2ccc(N3CCOCC3)c(F)c2)C(=O)O1` [LINEZOLID], the result (in the experiment on Staphylococcus aureus [2]; with Escherichia coli; with Haemophilus influenzae [7]; in the experiment on Enterococcus faecalis; in experiment [10]) was inactive. The MIC in the experiment on Staphylococcus aureus [3] is 0.5 µg/mL (≈ 1.48 µM); in the experiment on Haemophilus influenzae [4], 8 µg/mL (≈ 23.7 µM); with Enterococcus [5], 1 µg/mL (≈ 2.96 µM); in the experiment on Staphylococcus [8], 0.5 µg/mL (≈ 1.48 µM); in the experiment on Staphylococcus [9], 0.5 µg/mL (≈ 1.48 µM); against Enterococcus [11], 1 µg/mL (≈ 2.96 µM).
On to `CCOC(=O)C1C(=O)C=C(N2CCCC2)CC1c1ccccc1` (centres undefined), for which, in the experiment on Mus musculus [12], the outcome was Active.
Consider `CN[C@H](CC(C)C)C(=O)N[C@H]1C(=O)N[C@@H](CC(N)=O)C(=O)N[C@H]2C(=O)N[C@H]3C(=O)N[C@H](C(=O)N[C@H](C(=O)O)c4cc(O)cc(O)c4-c4cc3ccc4O)[C@H](O)c3ccc(c(Cl)c3)Oc3cc2cc(c3O[C@@H]2O[C@H](CO)[C@@H](O)[C@H](O)[C@H]2O[C@H]2C[C@](C)(N)[C@H](O)[C@H](C)O2)Oc2ccc(cc2Cl)[C@H]1O` [VANCOMYCIN], for which the result (in the experiment with Staphylococcus aureus [2]; with Escherichia coli; in the experiment with Haemophilus influenzae [7]; in the experiment on Enterococcus faecalis; in [10]) was inactive. Also, the MIC in the experiment with Haemophilus influenzae [4] is over 32 µg/mL; in the experiment on Enterococcus [5] it was 1 µg/mL (≈ 0.69 µM); against Streptococcus pneumoniae it was 0.25 µg/mL (≈ 0.173 µM); against Staphylococcus [8], 2 µg/mL (≈ 1.38 µM); against Staphylococcus [9] it was 1 µg/mL (≈ 0.69 µM); in the experiment with Enterococcus [11], 8 µg/mL (≈ 5.52 µM).
For `COC(=O)C1C(=O)C=C(Nc2ccccc2)CC1c1ccccc1` (centres undefined), the result with Mus musculus [1] was Active.

For the origin of these results see ChEMBL document CHEMBL1137699, “Synthesis, antibacterial and anticonvulsant evaluations of some cyclic enaminones” (Eur J Med Chem, 2009).
